{
  "source": "ChEMBL document CHEMBL2429803",
  "about": "“Animal toxicity of hairpin pyrrole-imidazole polyamides varies with the turn unit” (J Med Chem, 2013)",
  "key": {"Mus musculus [1]": {"system": "Mus musculus", "assay": "Toxicity in C57BL/6J mouse assessed as hunched posture at 1 mg/kg, sc administered every 3 days for a cycle of 2 injections", "type": "organism-based", "design": "dose 1 mg/kg, route subcutaneous", "details": "in vivo, 72 h", "outline": "(§1)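 Male C57BL/6J mice, 3 per group, given 1 mg/kg sc every 3 days. Weight recorded on injection days. Watched for signs of duress. Humane end point was visible duress or weight loss over 15% of starting body weight.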"}, "Mus musculus [2]": {"system": "Mus musculus", "assay": "Acute toxicity in C57BL/6J mouse assessed as mild lymphoid apoptosis in white pulp of spleen at 3 to 10 mg/kg, sc after 9 days", "type": "organism-based", "design": "dose 3-10 mg/kg, route subcutaneous", "details": "in vivo, 216 h", "outline": "(§2)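 Male C57BL/6J mice, 8 weeks old, received a single sc dose (1, 3 or 10 mg/kg in 25% DMSO/saline, n = 4 per group) and were sacrificed after 9 days. Two representative animals per group were fixed in 10% formalin. Cecum, duodenum, heart, ileum, kidney, liver, lung, pancreas, spleen and stomach were examined blind by a veterinary pathologist and lesions graded mild, moderate or severe.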"}, "Mus musculus [3]": {"system": "Mus musculus", "assay": "Acute toxicity in C57BL/6J mouse assessed as hepatocellular necrosis and apoptosis at 1 mg/kg, sc after 9 days", "type": "organism-based", "design": "dose 1 mg/kg, route subcutaneous", "details": "in vivo, 216 h", "outline": "as §2"}, "Mus musculus [4]": {"system": "Mus musculus", "assay": "Acute toxicity in C57BL/6J mouse assessed as karyomegaly at 1 mg/kg, sc after 9 days", "type": "organism-based", "design": "dose 1 mg/kg, route subcutaneous", "details": "in vivo, 216 h", "outline": "as §2"}, "Mus musculus [5]": {"system": "Mus musculus", "assay": "Acute toxicity in C57BL/6J mouse assessed as lesions in pancreas at 1 to 10 mg/kg, sc after 9 days", "type": "organism-based", "design": "dose 1-10 mg/kg, route subcutaneous", "details": "in vivo, 216 h", "outline": "as §2"}, "Mus musculus [6]": {"system": "Mus musculus", "assay": "Acute toxicity in C57BL/6J mouse assessed as lesions in GI tract at 1 to 10 mg/kg, sc after 9 days", "type": "organism-based, Gastrointestinal tract", "design": "dose 1-10 mg/kg, route subcutaneous", "details": "in vivo, 216 h", "outline": "as §2"}, "Mus musculus [7]": {"system": "Mus musculus", "assay": "Acute toxicity in C57BL/6J mouse at 1 mg/kg, sc after 9 days", "type": "organism-based", "design": "dose 1 mg/kg, route subcutaneous", "details": "in vivo, 216 h", "outline": "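Single sc injection in male 8-week-old C57BL/6J mice (1, 3 or 10 mg/kg in 25% DMSO/saline; n = 4 per group), followed for 9 days with daily weighing, then sacrifice. Toxicity was assessed by blinded histopathology of two mice per group and by blinded serum ALT, AST, total bilirubin, BUN and creatinine from retroorbital blood of all mice.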"}, "Mus musculus [8]": {"system": "Mus musculus", "assay": "Acute toxicity in C57BL/6J mouse assessed as hunched posture at 3 to 10 mg/kg, sc after 9 days", "type": "organism-based", "design": "dose 3-10 mg/kg, route subcutaneous", "details": "in vivo, 216 h", "outline": "(§3)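 Male C57BL/6J mice, 8 weeks old, were acclimated 3 days and then given a single sc injection of 1, 3 or 10 mg/kg in 25% DMSO/saline vehicle (up to 200 μL), n = 4 per group. Weight, behaviour and appearance were monitored daily for 9 days before sacrifice. The humane end point was visible duress or weight loss over 15% of the original.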"}, "Mus musculus [9]": {"system": "Mus musculus", "assay": "Toxicity in C57BL/6J mouse assessed as hyaline droplet accumulation at 1 mg/kg, sc administered every 3 days for a cycle of 3 injections measured 2 days post last injection", "type": "organism-based", "design": "dose 1 mg/kg, route subcutaneous", "details": "in vivo, 48 h", "outline": "(§4)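 Male C57BL/6J mice, 8 weeks old, given 1 mg/kg sc every 3 days for three injections and sacrificed 2 days after the last one. Two mice per group fixed in 10% formalin. A veterinary pathologist, blinded, examined cecum, duodenum, heart, ileum, kidney, liver, lung, pancreas, spleen and stomach. Lesions graded mild, moderate or severe.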"}, "Mus musculus [10]": {"system": "Mus musculus", "assay": "Acute toxicity in C57BL/6J mouse assessed as acute morbidity at 3 to 10 mg/kg, sc after 9 days", "type": "organism-based", "design": "dose 3-10 mg/kg, route subcutaneous", "details": "in vivo, 216 h", "outline": "as §3"}, "[11]": {"assay": "Metabolic stability in human liver microsomes after 1 hr by LC/MS/MS analysis", "type": "ADME, Microsome", "details": "read-out: Stability", "outline": "(§5)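 Compound incubated at 37 °C for 60 min with 1 mg/mL human or mouse liver microsomes in 100 mM KH2PO4, 3 mM MgCl2, pH 7.4, with 2 mM NADPH or without it. Stopped with ice-cold methanol, then precipitate removed. Analyzed by LC/MS/MS as % remaining versus time zero. Duplicates.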"}, "Mus musculus [12]": {"system": "Mus musculus", "assay": "Acute toxicity in C57BL/6J mouse assessed as lesions in heart at 1 to 10 mg/kg, sc after 9 days", "type": "organism-based", "design": "dose 1-10 mg/kg, route subcutaneous", "details": "in vivo, 216 h", "outline": "as §2"}, "[13]": {"assay": "Metabolic stability in human liver microsomes after 1 hr by LC/MS/MS analysis in presence of NADPH", "type": "ADME, Microsome", "details": "read-out: Stability", "outline": "as §5"}, "Mus musculus [14]": {"system": "Mus musculus", "assay": "Acute toxicity in C57BL/6J mouse assessed as loss of mobility at 3 to 10 mg/kg, sc after 9 days", "type": "organism-based", "design": "dose 3-10 mg/kg, route subcutaneous", "details": "in vivo, 216 h", "outline": "as §3"}, "Mus musculus [15]": {"system": "Mus musculus", "assay": "Acute toxicity in C57BL/6J mouse assessed as milder tubular regeneration at 1 mg/kg, sc after 9 days", "type": "organism-based", "design": "dose 1 mg/kg, route subcutaneous", "details": "in vivo, 216 h", "outline": "as §2"}, "Mus musculus [16]": {"system": "Mus musculus", "assay": "Toxicity in C57BL/6J mouse assessed as hepatocellular necrosis and apoptosis at 1 mg/kg, sc administered every 3 days for a cycle of 3 injections measured 2 days post last injection", "type": "organism-based", "design": "dose 1 mg/kg, route subcutaneous", "details": "in vivo, 48 h", "outline": "as §4"}, "Mus musculus [17]": {"system": "Mus musculus", "assay": "Acute toxicity in C57BL/6J mouse assessed as lesions in lungs at 1 to 10 mg/kg, sc after 9 days", "type": "organism-based", "design": "dose 1-10 mg/kg, route subcutaneous", "details": "in vivo, 216 h", "outline": "as §2"}, "Mus musculus [18]": {"system": "Mus musculus", "assay": "Acute toxicity in C57BL/6J mouse assessed as moderate atypical tubular regeneration in kidney at 3 to 10 mg/kg, sc after 9 days", "type": "organism-based", "design": "dose 3-10 mg/kg, route subcutaneous", "details": "in vivo, 216 h", "outline": "as §2"}, "Mus musculus [19]": {"system": "Mus musculus", "assay": "Acute toxicity in C57BL/6J mouse assessed as diffuse hepatocellular necrosis and apoptosis at 3 to 10 mg/kg, sc after 9 days", "type": "organism-based", "design": "dose 3-10 mg/kg, route subcutaneous", "details": "in vivo, 216 h", "outline": "as §2"}, "[20]": {"assay": "Metabolic stability in mouse liver microsomes after 1 hr by LC/MS/MS analysis", "type": "ADME, Microsome", "details": "read-out: Stability", "outline": "as §5"}, "Mus musculus [21]": {"system": "Mus musculus", "assay": "Acute toxicity in C57BL/6J mouse assessed as multifocal bridging hepatocellular necrosis and apoptosis at 3 to 10 mg/kg, sc after 9 days", "type": "organism-based", "design": "dose 3-10 mg/kg, route subcutaneous", "details": "in vivo, 216 h", "outline": "as §2"}, "Mus musculus [22]": {"system": "Mus musculus", "assay": "Acute toxicity in C57BL/6J mouse assessed as tubular epithelial necrosis and apoptosis in kidney at 3 to 10 mg/kg, sc after 9 days", "type": "organism-based", "design": "dose 3-10 mg/kg, route subcutaneous", "details": "in vivo, 216 h", "outline": "as §2"}, "Mus musculus [23]": {"system": "Mus musculus", "assay": "Acute toxicity in C57BL/6J mouse assessed as lesions in stomach at 1 to 10 mg/kg, sc after 9 days", "type": "organism-based", "design": "dose 1-10 mg/kg, route subcutaneous", "details": "in vivo, 216 h", "outline": "as §2"}, "Mus musculus [24]": {"system": "Mus musculus", "assay": "Toxicity in C57BL/6J mouse assessed as loss of mobility at 1 mg/kg, sc administered every 3 days for a cycle of 2 injections", "type": "organism-based", "design": "dose 1 mg/kg, route subcutaneous", "details": "in vivo, 72 h", "outline": "as §1"}, "[25]": {"assay": "Metabolic stability in mouse liver microsomes after 1 hr by LC/MS/MS analysis in presence of NADPH", "type": "ADME, Microsome", "details": "read-out: Stability", "outline": "as §5"}, "Mus musculus [26]": {"system": "Mus musculus", "assay": "Toxicity in C57BL/6J mouse assessed as weight loss at 1 mg/kg, sc administered every 3 days for a cycle of 2 injections", "type": "organism-based", "design": "dose 1 mg/kg, route subcutaneous", "details": "in vivo, 72 h", "outline": "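8-week-old male C57BL/6J mice, acclimated 3 days, groups of three, dosed sc in 25% DMSO/saline vehicle once every 3 days, sacrificed 2 days after the last injection. Body weight recorded on injection days and at end point; humane end point set at visible duress or >15% loss of original body weight.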"}},
  "data": [
    {"smiles": "CC(=O)N[C@@H](CNC(=O)c1cc(NC(=O)c2cc(NC(=O)c3cc(NC(=O)c4nccn4C)cn3C)cn2C)cn1C)CC(=O)Nc1cn(C)c(C(=O)Nc2cc(C(=O)Nc3cc(C(=O)Nc4cc(C(=O)NCCCN(C)CCCNC(=O)c5cccc(C(=O)O)c5)n(C)c4)n(C)c3)n(C)c2)n1", "values": [
      {"measurement": "Activity", "setting": "Mus musculus [1]", "result": "Toxic"},
      {"measurement": "Activity", "setting": "Mus musculus [2]", "result": "Toxic"},
      {"measurement": "Activity", "setting": "Mus musculus [3]", "result": "Toxic"},
      {"measurement": "Activity", "setting": "Mus musculus [4]", "result": "Toxic"},
      {"measurement": "Activity", "setting": "Mus musculus [5]", "result": "Non-toxic"},
      {"measurement": "Activity", "setting": "Mus musculus [6]", "result": "Non-toxic"},
      {"measurement": "Activity", "setting": "Mus musculus [7]", "result": "Non-toxic"},
      {"measurement": "Activity", "setting": "Mus musculus [8]", "result": "Toxic"},
      {"measurement": "Activity", "setting": "Mus musculus [9]", "result": "Toxic"},
      {"measurement": "Activity", "setting": "Mus musculus [10]", "result": "Toxic"},
      {"measurement": "remaining at 1 h", "setting": "[11]", "result": "< 5", "unit": "%"},
      {"measurement": "Activity", "setting": "Mus musculus [12]", "result": "Non-toxic"},
      {"measurement": "remaining at 1 h", "setting": "[13]", "result": "< 5", "unit": "%"},
      {"measurement": "Activity", "setting": "Mus musculus [14]", "result": "Toxic"},
      {"measurement": "Activity", "setting": "Mus musculus [15]", "result": "Toxic"},
      {"measurement": "Activity", "setting": "Mus musculus [16]", "result": "Toxic"},
      {"measurement": "Activity", "setting": "Mus musculus [17]", "result": "Non-toxic"},
      {"measurement": "Activity", "setting": "Mus musculus [18]", "result": "Toxic"},
      {"measurement": "Activity", "setting": "Mus musculus [19]", "result": "Toxic"},
      {"measurement": "remaining at 1 h", "setting": "[20]", "result": "< 5", "unit": "%"},
      {"measurement": "Activity", "setting": "Mus musculus [21]", "result": "Toxic"},
      {"measurement": "Activity", "setting": "Mus musculus [22]", "result": "Toxic"},
      {"measurement": "Activity", "setting": "Mus musculus [23]", "result": "Non-toxic"},
      {"measurement": "Activity", "setting": "Mus musculus [24]", "result": "Toxic"},
      {"measurement": "remaining at 1 h", "setting": "[25]", "result": "< 5", "unit": "%"},
      {"measurement": "Activity", "setting": "Mus musculus [26]", "result": "Toxic"}
    ]}
  ]
}
